Laboratory results published in ChEMBL document CHEMBL1124279, “N,N-Dialkylated monophenolic trans-2-phenylcyclopropylamines: novel central 5-hydroxytryptamine receptor agonists” (J Med Chem, 1988).

How the values were obtained:
[1] = target: T1, Serotonin (5-HT) receptor (Rattus norvegicus) (UniProt P35563+P35365+P32305+P31388+Q9JJ16+P28564+P30994+Q62758+P08909+P14842+P30940+P35364+P19327+P28565); assay: Evaluated for receptor mediated feedback inhibition of 5-HTP formation in limbic tissue of rat brain when administered subcutaneously; format: functional, tissue-based; conditions: Limbic system
Summary of the method: (§1)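 Reserpinized male Sprague-Dawley rats (200–300 g), compounds in saline (occasionally a few drops of glacial acetic acid and/or warming), near-neutral pH, given sc at 5 or 10 mL/kg. Reserpine was in acetic acid/5.5% glucose. 5-HTP formation was measured in the brain part. The ED50 is the dose giving a half-maximal decrease, from dose-response curves of four to six doses (n = 3-4).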

[2] = target: T1, Serotonin (5-HT) receptor (Rattus norvegicus); assay: Evaluated for receptor mediated feedback inhibition of 5-HTP formation in striatum tissue of rat brain when administered subcutaneously; format: functional, tissue-based; summary of the method: as §1
[3] = target: T1, Serotonin (5-HT) receptor (Rattus norvegicus); assay: Evaluated for receptor mediated feedback inhibition of 5-HTP formation in hemisphere of rat brain when administered subcutaneously; format: functional; summary of the method: as §1

SMILES	ED50 [1] [µmol/kg]	ED50 [2] [µmol/kg]	ED50 [3] [µmol/kg]
CCCN(CCC)C1CC1c1ccccc1O (stereo in doubt; 8)	0.41	0.36	0.36
CCCN(CCC)C1CC1c1ccc(O)c(O)c1 (stereo not given)	> 50	> 50	> 50
CCCN(CCC)C1CC1c1cccc(O)c1 (stereo in doubt; (+)-18)	> 50	> 50	> 50
CCCCN(CCCC)C1CC1c1ccccc1O (stereo not given)	> 50	> 50	> 50
CN(C)C1CC1c1ccccc1O (stereo not given)	6.2	3.45	9.31
CCCN(CCC)C1CC1c1ccccc1OC (stereo not given)	0.93	–	0.72
CCCN(CCC)C1CC1c1cccc(O)c1 (single isomer, unassigned; (-))	0.34	0.28	0.35
CCCN(CCC)C1CC1c1ccccc1O (single isomer, unassigned; (-))	0.28	0.26	0.38
CCCCN(CCCC)C1CC1c1cccc(O)c1 (stereo not given)	> 50	> 50	> 50
CCCN(CCC)[C@@H]1CCc2cccc(O)c2C1	0.061	0.065	0.077
CCN(CC)C1CC1c1ccccc1O (stereo not given)	0.82	1.2	0.8
CCN(CC)C1CC1c1cccc(O)c1 (stereo not given)	0.34	0.32	0.4
CCCN(CCC)C1CC1c1ccc(O)cc1 (stereo not given)	> 50	> 50	> 50
CCCN(CCC)C1CC1c1ccccc1O (single isomer, unassigned; (+))	> 50	14.5	> 50
CCCN(CCC)C1CC1c1cccc(O)c1 (stereo in doubt; 18)	0.66	0.47	0.58
CN(C)C1CC1c1cccc(O)c1 (stereo not given)	10.8	8.59	25.1
CCCN(CCC)C1CC1c1cccc(OC)c1 (stereo not given)	2.06	1.17	1.43
